According to ChEMBL document CHEMBL2150918, “Discovery of new scaffolds for rational design of HCV NS5B polymerase inhibitors” (Eur J Med Chem, 2012):
Activity calls are given as the source filed them. The rule behind the calls is not given here.

Assays:
Hepatitis C virus [1] = assay: Inhibition of wild type recombinant C terminal His6-tagged HCV1b NS5B Cdelta21 RNA dependent RNA polymerase activity expressed in Escherichia coli JM109 (DE3) at 100 uM using poly rA/U12 template primer by liquid scintillation counting; design: species or system Hepatitis C virus subtype 1b
How it was run: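 Radiometric RdRp assay with wild-type NS5BCΔ21 (genotype 1b), C-terminal His6, Ni-NTA purified from E. coli JM109(DE3); poly rA/U12 template-primer. Compounds from 10 mM DMSO stocks, single-point at 100 µM. Started with 1.0 mM MnCl2, stopped with ice-cold 10% TCA/0.5 mM pyrophosphate. Incorporated radioactive UTP TCA-precipitated on GF-B filters, scintillation-counted; activity relative to DMSO control set at 100%.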

Hepatitis C virus [2] = assay: Inhibition of wild type recombinant C terminal His6-tagged HCV1b NS5B Cdelta21 RNA dependent RNA polymerase activity expressed in Escherichia coli JM109 (DE3) using poly rA/U12 template primer by liquid scintillation counting; design: species or system Hepatitis C virus subtype 1b; settings: JM 109
How it was run: (§1)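 Radiometric RdRp assay with His6-tagged NS5BCΔ21 (wild type or P495L, M423T, M414T mutants) purified from E. coli JM109(DE3) by Ni-NTA. Template-primer poly rA/U12. Compounds diluted serially in DMSO. Started with 1.0 mM MnCl2, stopped with ice-cold 10% TCA plus 0.5 mM pyrophosphate. Incorporated UTP TCA-precipitated on GF-B filters and scintillation counted. Activity set relative to DMSO control. IC50 from nonlinear fit of 8–12 concentrations, duplicate, two independent experiments.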

Hepatitis C virus [3] = assay: Inhibition of recombinant HCV1b NS5B Cdelta21 RNA dependent RNA polymerase P495L mutant TP1 binding site using poly rA/U12 template primer by liquid scintillation counting; design: species or system Hepatitis C virus subtype 1b; how it was run: as §1
Hepatitis C virus [4] = assay: Inhibition of recombinant HCV1b NS5B Cdelta21 RNA dependent RNA polymerase M423T mutant TP2 binding site using poly rA/U12 template primer by liquid scintillation counting; design: species or system Hepatitis C virus subtype 1b; how it was run: as §1
Hepatitis C virus [5] = assay: Inhibition of recombinant HCV1b NS5B Cdelta21 RNA dependent RNA polymerase M414T mutant PP1 binding site using poly rA/U12 template primer by liquid scintillation counting; design: species or system Hepatitis C virus subtype 1b; how it was run: as §1
Hepatitis C virus [6] = assay: Ratio of IC50 for recombinant HCV1b NS5B Cdelta21 RNA dependent RNA polymerase M423T mutant TP2 binding site to IC50 for wild type recombinant C terminal His6-tagged HCV1b NS5B Cdelta21 RNA dependent RNA polymerase; design: species or system Hepatitis C virus subtype 1b
Hepatitis C virus [7] = assay: Ratio of IC50 for recombinant HCV1b NS5B Cdelta21 RNA dependent RNA polymerase P495L mutant TP1 binding site to IC50 for wild type recombinant C terminal His6-tagged HCV1b NS5B Cdelta21 RNA dependent RNA polymerase; design: species or system Hepatitis C virus subtype 1b
Hepatitis C virus [8] = assay: Ratio of IC50 for recombinant HCV1b NS5B Cdelta21 RNA dependent RNA polymerase M414T mutant PP1 binding site to IC50 for wild type recombinant C terminal His6-tagged HCV1b NS5B Cdelta21 RNA dependent RNA polymerase; design: species or system Hepatitis C virus subtype 1b
[9] = Cytotoxicity against BHK cells assessed as cell viability by firefly luciferase reporter gene assay; assay type: cell-based, Mesocricetus auratus; settings: hamster
How it was run: (§2)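 BHK-NS5B-FRLuc reporter cells (DMEM, 10% heat-inactivated FBS, G418 1 mg/mL, blasticidin 10 µg/mL, 37°C, 5% CO2) treated with 100 µM compound or matching 1% DMSO for 42 hr. Lysates read by dual luciferase. Viability taken as firefly signal versus DMSO. Polymerase inhibition taken as percent reduction of Renilla/firefly ratio versus DMSO. At least three independent experiments in duplicate.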

BHK = assay: Inhibition of intracellular HCV NS5B RNA dependent RNA polymerase activity expressed in BHK cells at 100 uM after 42 hrs by renilla luciferase reporter gene assay; assay type: cell-based; settings: Hepacivirus hominis; how it was run: as §2

Structure (SMILES): O=C(CCS(=O)(=O)c1ccccc1)N1CCN(C(=O)CCS(=O)(=O)c2ccccc2)CC1
- inhibition at 100 µM (Hepatitis C virus [1]): ≥ 50%
- IC50 (Hepatitis C virus [2]): 33.1 µM
- IC50 (Hepatitis C virus [3]): 33.5 µM
- IC50 (Hepatitis C virus [4]): > 250 µM
- IC50 (Hepatitis C virus [5]): 37.8 µM
- Ratio IC50 (Hepatitis C virus [6]): >4.5
- Ratio IC50 (Hepatitis C virus [7]): <=1.4
- Ratio IC50 (Hepatitis C virus [8]): <=1.4
- CC50 [9]: > 100 µM
- inhibition (BHK): 42.1%

Structure (SMILES): Cc1cc(O)c(C(c2ccc(Cl)c(Cl)c2)c2c(O)cc(C)oc2=O)c(=O)o1
- inhibition at 100 µM (Hepatitis C virus [1]): ≥ 50%
- IC50 (Hepatitis C virus [2]): 56.8 µM
- IC50 (Hepatitis C virus [3]): 63.8 µM
- IC50 (Hepatitis C virus [4]): > 250 µM
- IC50 (Hepatitis C virus [5]): 62.4 µM
- Ratio IC50 (Hepatitis C virus [6]): >4.5
- Ratio IC50 (Hepatitis C virus [7]): <=1.4
- Ratio IC50 (Hepatitis C virus [8]): <=1.4
- CC50 [9]: > 100 µM
- inhibition (BHK): inactive

Structure (SMILES): O=C(O)c1ccc(Nc2nnc(-c3ccccc3)c(=O)[nH]2)cc1O
- inhibition at 100 µM (Hepatitis C virus [1]): ≥ 50%
- IC50 (Hepatitis C virus [2]): 46.2 µM
- IC50 (Hepatitis C virus [3]): 40.6 µM
- IC50 (Hepatitis C virus [4]): > 250 µM
- IC50 (Hepatitis C virus [5]): 52.1 µM
- Ratio IC50 (Hepatitis C virus [6]): >4.5
- Ratio IC50 (Hepatitis C virus [7]): <=1.4
- Ratio IC50 (Hepatitis C virus [8]): <=1.4
- CC50 [9]: > 100 µM
- inhibition (BHK): 45.1%

Structure (SMILES): Cn1cc(C(=O)N2CCN(C(=O)c3ccc(F)cc3F)CC2)c2nn(-c3ccccc3)c(=O)c-2c1
- inhibition at 100 µM (Hepatitis C virus [1]): ≥ 50%
- IC50 (Hepatitis C virus [2]): 39.5 µM
- IC50 (Hepatitis C virus [3]): 41 µM
- IC50 (Hepatitis C virus [4]): > 250 µM
- IC50 (Hepatitis C virus [5]): 44.8 µM
- Ratio IC50 (Hepatitis C virus [6]): >4.5
- Ratio IC50 (Hepatitis C virus [7]): <=1.4
- Ratio IC50 (Hepatitis C virus [8]): <=1.4
- CC50 [9]: > 100 µM
- inhibition (BHK): 43.3%

Structure (SMILES): COc1cc(/C=N/Nc2ccccc2C(=O)O)cc(Br)c1O
- inhibition at 100 µM (Hepatitis C virus [1]): ≥ 50%
- IC50 (Hepatitis C virus [2]): 20.3 µM
- IC50 (Hepatitis C virus [3]): 19.2 µM
- IC50 (Hepatitis C virus [4]): 172 µM
- IC50 (Hepatitis C virus [5]): 23.7 µM
- Ratio IC50 (Hepatitis C virus [6]): 8.5
- Ratio IC50 (Hepatitis C virus [7]): <=1.4
- Ratio IC50 (Hepatitis C virus [8]): <=1.4
- CC50 [9]: > 100 µM
- inhibition (BHK): 57.8%

Structure (SMILES): CCOC(=O)/C(C#N)=C\c1cn(CCC(=O)O)nc1-c1ccc(F)cc1
- inhibition at 100 µM (Hepatitis C virus [1]): ≥ 50%
- IC50 (Hepatitis C virus [2]): 33 µM
- IC50 (Hepatitis C virus [3]): 34.3 µM
- IC50 (Hepatitis C virus [4]): > 250 µM
- IC50 (Hepatitis C virus [5]): 28.6 µM
- Ratio IC50 (Hepatitis C virus [6]): >4.5
- Ratio IC50 (Hepatitis C virus [7]): <=1.4
- Ratio IC50 (Hepatitis C virus [8]): <=1.4
- CC50 [9]: > 100 µM
- inhibition (BHK): 44.2%

Structure (SMILES): C/C(=N\Nc1ncnc2ccccc12)C(=O)O
- inhibition at 100 µM (Hepatitis C virus [1]): ≥ 50%
- IC50 (Hepatitis C virus [2]): 16 µM
- IC50 (Hepatitis C virus [3]): 14.2 µM
- IC50 (Hepatitis C virus [4]): 127 µM
- IC50 (Hepatitis C virus [5]): 22.9 µM
- Ratio IC50 (Hepatitis C virus [6]): 7.9
- Ratio IC50 (Hepatitis C virus [7]): <=1.4
- Ratio IC50 (Hepatitis C virus [8]): <=1.4
- CC50 [9]: > 100 µM
- inhibition (BHK): 62.4%

Structure (SMILES): CC1CS(=O)(=O)N(c2ccc(S(=O)(=O)Nc3cccc4cccnc34)cc2)C1=O (stereo unspecified)
- inhibition at 100 µM (Hepatitis C virus [1]): ≥ 50%
- IC50 (Hepatitis C virus [2]): 36.7 µM
- IC50 (Hepatitis C virus [3]): 43 µM
- IC50 (Hepatitis C virus [4]): > 250 µM
- IC50 (Hepatitis C virus [5]): 36.1 µM
- Ratio IC50 (Hepatitis C virus [6]): >4.5
- Ratio IC50 (Hepatitis C virus [7]): <=1.4
- Ratio IC50 (Hepatitis C virus [8]): <=1.4
- CC50 [9]: > 100 µM
- inhibition (BHK): 40.5%

Structure (SMILES): COc1cc(O)c2c(c1)oc(=O)c1c3cc(O)c(O)cc3oc21 [WEDELOLACTONE]
- IC50 (Hepatitis C virus [2]): 34 µM
